According to ChEMBL document CHEMBL1141258, “Prismatomerin, a new iridoid from Prismatomeris tetrandra. Structure elucidation, determination of absolute configuration, and cytotoxicity” (J Nat Prod, 2007):
Activity calls are given as the source filed them. No cut-off for these calls is given here.

Assays:
MCF7 = test: Growth inhibition of human MCF7 cells after 48 hrs by SRB assay; type: functional; details: MCF7, 48 h
Method in brief: (§1)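 Run at NCI in the 60-human-tumor-cell-line anticancer screen. Each compound was tested at a minimum of five concentrations at 10-fold dilutions.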

UACC-257 = test: Growth inhibition of human UACC257 cells after 48 hrs by SRB assay; type: functional; details: UACC-257, 48 h
Method in brief: (§2)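 NCI 60 human tumour cell line in vitro anticancer screen, run at NCI. Compound tested at a minimum of five concentrations in 10-fold dilutions per cell line.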

LOX IMVI = test: Growth inhibition of human LOXIMVI cells after 48 hrs by SRB assay; type: functional; method in brief: as §1
SF-539 = test: Growth inhibition of human SF539 cells after 48 hrs by SRB assay; type: functional; details: SF-539, 48 h; method in brief: as §1
HCT-116 = test: Growth inhibition of human HCT116 cells after 48 hrs by SRB assay; type: functional; method in brief: as §1
NCI-H23 = test: Growth inhibition of human NCIH23 cells after 48 hrs by SRB assay; type: functional; details: NCI-H23, 48 h; method in brief: as §2
SF-268 = test: Growth inhibition of human SF268 cells after 48 hrs by SRB assay; type: functional; details: SF-268, 48 h; method in brief: as §1
IGROV-1 = test: Growth inhibition of human IGROV1 cells after 48 hrs by SRB assay; type: functional; details: IGROV-1, 48 h, read-out: Log LC50 (the source's name) (converted); method in brief: as §1
A549 [1] = test: Growth inhibition of human A549 cells after 48 hrs by SRB assay; type: functional; details: A549, 48 h; method in brief: as §1
A549 [2] = test: Antiproliferative activity against human A549 cells after 5 days by MTT assay; details: A549, 120 h
SK-OV-3 = test: Growth inhibition of human SK-OV3 cells after 48 hrs by SRB assay; type: functional; details: SK-OV-3, 48 h; method in brief: as §1
HL-60 = test: Growth inhibition of human HL60 cells after 48 hrs by SRB assay; type: functional; details: HL-60, 48 h; method in brief: as §2
A498 = test: Growth inhibition of human A498 cells after 48 hrs by SRB assay; type: functional; details: A498, 48 h; method in brief: as §1
[3] = Toxicity in brine shrimp after 24 hrs; type: organism-based; details: artemia, in vivo; read-out: LD50
MDA-MB-231 = test: Growth inhibition of human MDA-MB-231 cells after 48 hrs by SRB assay; type: functional; details: MDA-MB-231, 48 h; method in brief: as §2
CCRF-CEM = test: Growth inhibition of human CCRF-CEM cells after 48 hrs by SRB assay; type: functional; method in brief: as §2
SNB-75 = test: Growth inhibition of human SNB75 cells after 48 hrs by SRB assay; type: functional; method in brief: as §2
UACC-62 = test: Growth inhibition of human UACC62 cells after 48 hrs by SRB assay; type: functional; details: UACC-62, 48 h; method in brief: as §2
[4] = Growth inhibition of human […] cells after 48 hrs by SRB assay; type: functional; method in brief: as §1
[5] = Growth inhibition of human OVACAR3 cells after 48 hrs by SRB assay; type: functional; details: OVACAR3, 48 h; method in brief: as §1
BT-549 = test: Growth inhibition of human BT549 cells after 48 hrs by SRB assay; type: functional; method in brief: as §1
786-0 = test: Growth inhibition of human 786-0 cells after 48 hrs by SRB assay; type: functional; details: 786-0, 48 h; method in brief: as §1
NCI-H226 = test: Growth inhibition of human NCIH226 cells after 48 hrs by SRB assay; type: functional; details: NCI-H226, 48 h; method in brief: as §1
K562 = test: Growth inhibition of human K562 cells after 48 hrs by SRB assay; type: functional; details: K562, 48 h; method in brief: as §2
[6] = read-out: Log LC50 (the source's name) (converted)

Structure (SMILES): COC(=O)C1=CO[C@@H]2O[C@H]3/C(=C\c4ccc(O)cc4)C(=O)O[C@]34C=C[C@H]1[C@H]24 [PRISMATOMERIN]
- GI50 (MCF7): 120 nM
- CC50 (MCF7; [6]): > 100000 nM
- TGI (MCF7; read-out: Log TGI (converted)): 1000 nM
- GI50 (UACC-257): 145 nM
- CC50 (UACC-257; [6]): 10000 nM
- GI50 (LOX IMVI): 20.9 nM
- CC50 (LOX IMVI; [6]): 708 nM
- TGI (LOX IMVI; read-out: Log TGI (converted)): 240 nM
- GI50 (SF-539): 257 nM
- CC50 (SF-539; [6]): > 100000 nM
- TGI (SF-539; read-out: Log TGI (converted)): 457 nM
- Activity (HCT-116): inactive
- GI50 (HCT-116; HCT-116, 48 h): < 10 nM
- TGI (HCT-116; HCT-116, 48 h, read-out: Log TGI (converted)): 100 nM
- GI50 (NCI-H23): 186 nM
- CC50 (NCI-H23; [6]): 933 nM
- GI50 (SF-268): 263 nM
- CC50 (SF-268; [6]): 63100 nM
- TGI (SF-268; read-out: Log TGI (converted)): 759 nM
- CC50 (IGROV-1): 851 nM
- GI50 (A549 [1]): 295 nM
- CC50 (A549 [1]; [6]): > 100000 nM
- TGI (A549 [1]; read-out: Log TGI (converted)): 832 nM
- IC50 (A549 [2]): 1410 nM
- GI50 (SK-OV-3): 912 nM
- CC50 (SK-OV-3; [6]): > 100000 nM
- TGI (SK-OV-3; read-out: Log TGI (converted)): 3160 nM
- GI50 (HL-60): < 10 nM
- CC50 (HL-60; [6]): > 100000 nM
- GI50 (A498): 234 nM
- CC50 (A498; [6]): 871 nM
- TGI (A498; read-out: Log TGI (converted)): 457 nM
- LC50 at 24 h [3]: 195 nM
- GI50 (MDA-MB-231): 162 nM
- CC50 (MDA-MB-231; [6]): 851 nM
- GI50 (CCRF-CEM): 38 nM
- CC50 (CCRF-CEM; [6]): > 100000 nM
- Activity (SNB-75): inactive
- CC50 (SNB-75; SNB-75, 48 h, read-out: Log LC50 (the source's name) (converted)): > 100000 nM
- GI50 (UACC-62): 437 nM
- CC50 (UACC-62; [6]): 575 nM
- GI50 [4]: 1950 nM
- CC50 [4, 6]: 24500 nM
- TGI ([4]; read-out: Log TGI (converted)): 5370 nM
- GI50 [5]: 490 nM
- CC50 [5, 6]: 1700 nM
- TGI ([5]; read-out: Log TGI (converted)): 562 nM
- Activity (BT-549): inactive
- GI50 (BT-549; BT-549, 48 h): 151 nM
- GI50 (786-0): 19.5 nM
- CC50 (786-0; [6]): 550 nM
- TGI (786-0; read-out: Log TGI (converted)): 195 nM
- GI50 (NCI-H226): 174 nM
- CC50 (NCI-H226; [6]): 22900 nM
- TGI (NCI-H226; read-out: Log TGI (converted)): 479 nM
- GI50 (K562): < 10 nM
- CC50 (K562; [6]): > 100000 nM
